Data from PubChem BioAssay AID624314 (The Scripps Research Institute Molecular Screening Center, 2012).
Activity calls are given as the source filed them.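 Rule for the calls: active = relative activity ratio above 1.25 at every tested dose; inactive = the rest.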

Test system: HEK293 3B-HSD promoter CAT reporter, ELISA absorbance
Test: CAT reporter under 3B-HSD promoter control – cell-based, absorbance, counter-screen for DAX1 (NR0B1) inhibitor project, late-stage follow-up (AID 624314)
Details: at 100 µM (top of the series)
In short: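 Test system: transfected HEK293 cells with DAX-1, SF-1, 3β-HSD2 promoter CAT / Compound dosing: 3 doses, 1:2 steps, from 100 µM / Timing: compound exposure 16 h at 37 °C / Technique: CAT EIA absorbance / Replication: triplicate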

SMILES	relative activity ratio
Cn1c(=O)n(C)c2cc(C(=O)Nc3ccc4c(c3)OCCO4)ccc21	0.26 (inactive)
Cn1c(=O)n(C)c2cc(C(=O)Nc3ccc4c(c3)OCO4)ccc21	0.34 (inactive)
